Compound activity from PubChem.
Rows were chosen to be rich in hits. Some 2.9% of all compounds tested hit in one or more screens of this group.
TRPC4 block: inhibitors of mouse TRPC4 channel, primary screen, Fluo4 calcium, HEK293 TRPC4beta/mu-opioid cells; Short transient receptor potential channel 4 (Mus musculus), Q9QUQ5; DAMGO-evoked Fluo4 calcium flux; active compounds read low; 0.39% of 300,000 active; AID 2247, 2010; B-score at 10 µM;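 active means B-score over 3 SD under the library average, no early fluorescence shift, positive overall ratio signal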
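test system = HEK293 cells with stable TRPC4beta plus mu-opioid receptor expression | detection = Fluo4 Ca2+ flux fluorescence | read-out = integrated fluorescence ratio relative to baseline, converted to per-well B score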
Kir21 block: inhibitors of mouse Kir2.1 inward-rectifier potassium channel | AID 1672, 2009 | Inward rectifier potassium channel 2 (Mus musculus), P35561 | 0.85% of 310,000 active | HEK293-Kir2.1, FluxOR thallium flux fluorescence; active compounds read low | B-score at 10 µM;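 active means fluorescence ratio B-score at or below minus 3 SD of library scores, with starting-brightness B-score within 2 SD, cut at about -4.2 in these data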;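 further: channel flux triggered by added potassium and thallium sulfate stimulus; B-score of peak minus minimum fluorescence over baseline after thallium stimulus; more negative B-score means stronger Kir2.1 block with less thallium influx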
Target sequence (P35561 whole entry, looked up): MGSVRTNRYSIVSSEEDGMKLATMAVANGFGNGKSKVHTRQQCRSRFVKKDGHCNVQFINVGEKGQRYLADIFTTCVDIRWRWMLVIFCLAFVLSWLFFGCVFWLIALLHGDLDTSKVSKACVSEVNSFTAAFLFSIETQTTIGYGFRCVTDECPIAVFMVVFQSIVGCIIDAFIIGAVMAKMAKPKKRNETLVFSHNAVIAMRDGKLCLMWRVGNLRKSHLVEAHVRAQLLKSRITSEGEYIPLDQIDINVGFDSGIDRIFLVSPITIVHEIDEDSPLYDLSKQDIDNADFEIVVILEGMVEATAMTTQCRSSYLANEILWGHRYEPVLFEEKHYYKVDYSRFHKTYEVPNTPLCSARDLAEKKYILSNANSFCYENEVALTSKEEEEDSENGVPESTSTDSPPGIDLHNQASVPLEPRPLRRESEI
TRPC4 act: activators of mouse TRPC4 channel, primary screen, Fluo4 calcium, HEK293 TRPC4beta/mu-opioid cells; Short transient receptor potential channel 4 (Mus musculus), Q9QUQ5; 0.49% of 310,000 active; Fluo4 calcium fluorescence; active compounds read high; B-score at 10 µM; AID 2237, 2010;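 active means B-score above 5 SD of library B-scores, and initial fluorescence ratio not above library mean plus 5 SD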;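 further: positive B-score marks a calcium rise read as TRPC4 activation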
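Assay system – TRPC4beta and mu-opioid receptor HEK293 stable cells · Measured by – Fluo4 fluorescence, kinetic · Schedule – dye loading 45 min room temperature, 110 s kinetic read · Read-out – B-scored integrated calcium fluorescence ratio · Controls – buffer and maximal DAMGO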
TRPC6 inhibitor: mouse TRPC6 channel inhibitors, primary screen, cell-based, HEK293, membrane potential dye; ACh-evoked depolarization; active compounds read low; B-score at 10 µM; 1.1% of 310,000 active; AID 2553, 2010;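 active means B-score under library mean minus 3 SD, initial fluorescence not abnormally high, positive integrated signal ratio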;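 further: B-score derived from integrated fluorescence ratio over the kinetic read; more negative B-score means stronger inhibition of depolarization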
TRPC4 potent: positive allosteric modulators of TRPC4, primary screen, cell-based, mouse TRPC4beta, HEK293 mu-opioid, Fluo-4 calcium; 0.42% of 310,000 active; B-score at 10 µM; DAMGO EC20, Fluo-4 Ca2+ flux; active compounds read high;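 active means B-score of calcium response area above 5 SD of library B-scores, with initial fluorescence ratio within 5 SD of library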
TRPC6 act: mouse TRPC6 channel activators, primary screen, cell-based, HEK293, membrane potential dye; Short transient receptor potential channel 6 (Mus musculus), Q61143; HEK293-TRPC6 membrane potential dye fluorescence; active compounds read high; B-score at 10 µM; 0.13% of 310,000 active; AID 2550, 2010;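 active means B-score of the integrated fluorescence ratio above library mean plus 3 SD, and starting fluorescence ratio within library mean plus 5 SD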;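 further: higher score means more depolarization so channel activation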
hERG ctr: hERG channel inhibition, counter-screen for Kir2.1 inhibitor project, cell-based, thallium flux. shares compounds with Kir21 block. hERG-expressing cells. inhibition, % at 10 µM. 20% of 320 active. AID 2236, 2010;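 further: host cells are CHO cells stably expressing hERG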
KCNK9 inh: KCNK9 channel inhibition, selectivity assay for Kir2.1 inhibitor project, cell-based. AID 2329, 2010. 5% of 320 active. shares compounds with Kir21 block. inhibition, % at 10 µM. KCNK9-expressing cells, ion flux inhibition
Kir2-1 patch inh: mouse Kir2.1 channel blockers, Kir2.1 inhibitor project, cell-based, secondary, automated electrophysiology | inhibition, % at 25 µM | 71% of 320 active | shares compounds with Kir21 block | Kir2.1 cells, automated patch-clamp current inhibition | AID 463252, 2010
TRPC4 sel inh 2: second selectivity test of TRPC6 inhibitors: effect on mouse TRPC4; 42% of 920 active; HEK293 TRPC4/MOR, membrane potential dye fluorescence; channel activated by saturating DAMGO dose; inhibition, % at 10 µM; shares compounds with TRPC6 inhibitor;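 active means compounds whose fluorescence signal differed from control wells by over 3 SD, either direction, in both duplicate plates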
TRPC4 spec: mouse TRPC4 modulation by TRPC6 hits, confirmation, selectivity assay for TRPC6 inhibitor project, cell-based, HEK293 TRPC4/mu-opioid, membrane potential dye | shares compounds with TRPC6 inhibitor | membrane potential fluorescence | activity change, negative = inhibition, % at 10 µM | 61% of 920 active;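 active means rise or fall in signal beyond 3 SD of buffer-only wells in both replicate plates, either sign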;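 further: integrated kinetic ratio of fluorescence range over baseline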
HEK293 MPD ctr 2-1: nonspecific membrane potential effects, parental HEK293, confirmation, counter-screen for TRPC6 inhibitor project, cell-based, second counter screen. parental HEK293 membrane potential dye fluorescence; maximal acetylcholine challenge after compound addition. 31% of 920 active. AID 2779, 2010. signal change vs control, % at 10 µM. shares compounds with TRPC6 inhibitor;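 active means membrane potential signal moving either way by over 3 SD of the maximum-effect control, in both duplicate plates, meaning non-specific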
HEK293 MPD ctr-1: membrane potential modulation in parental HEK293, confirmation, counter-screen for TRPC6 inhibitor project, cell-based. shares compounds with TRPC6 inhibitor. parental HEK293 membrane potential dye fluorescence. membrane potential signal change, % at 10 µM. 60% of 920 active;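 active means membrane potential signal shifting up or down by more than 3 SD of buffer-only wells, on both duplicate plates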
HEK293 MPD ctr-2: parental HEK293 membrane potential modulation, confirmation, counter-screen for TRPC6 modulator project, cell-based. membrane potential dye fluorescence. membrane potential signal change, % at 10 µM. shares compounds with TRPC6 inhibitor. 51% of 2,400 active;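 active means membrane potential signal moves up or down beyond 5 SD from buffer-only wells, on both duplicate plates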
HEK293 MPD ctr 2-2: second counter-screen for TRPC6 modulators: effect in parental HEK293 cells; membrane potential dye fluorescence; after compound, maximal acetylcholine stimulation; inhibition, % at 10 µM; AID 488926; 14% of 2,400 active; shares compounds with TRPC6 inhibitor;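 active means membrane potential signal drops by more than 5 SD from the mean control signal, in both duplicate plates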
TRPC4 ctr mod: TRPC4 modulation by TRPC6 hit compounds, confirmation, selectivity assay for TRPC6 modulator project, cell-based, HEK293 TRPC4/mu-opioid, membrane potential dye, mouse | membrane potential fluorescence | percent change from control (negative = decrease, positive = increase), % at 10 µM | 69% of 2,400 active | AID 488927, 2010 | shares compounds with TRPC6 inhibitor;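 active means membrane potential signal moved up or down beyond 5 SD of buffer control wells, in both duplicate plates, actives on both sides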
TRPC4 ctr inh 2: second check of whether TRPC6 modulators also affect mouse TRPC4 | inhibition, % at 10 µM | HEK293 TRPC4/mu-opioid, membrane potential dye fluorescence; stimulated with maximal-effect DAMGO | 55% of 2,400 active | AID 488928 | shares compounds with TRPC6 inhibitor;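 active means drop in membrane potential signal beyond 5 SD of the control wells in both duplicate plates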;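 further: TRPC4 counter screen for TRPC6 hits run under conditions tuned for TRPC6 not TRPC4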
TRPC6 block conf: mouse TRPC6 channel inhibitors, confirmation, HEK293 cells, membrane potential dye, duplicate; shares compounds with TRPC6 inhibitor; ACh-evoked depolarization; inhibition, % at 10 µM; 43% of 3,300 active; AID 488960, 2010;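 active means fluorescence ratio falls more than 5 SD below the full-stimulation control mean, in both duplicate runs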;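 further: integrated fluorescence ratio of peak minus minimum over baseline after agonist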
TRPC6 act conf: mouse TRPC6 channel activators, confirmation, HEK293 cells, membrane potential dye, duplicate | HEK293-TRPC6 membrane potential dye fluorescence, FDSS | shares compounds with TRPC6 inhibitor | AID 488961, 2010 | activation, % at 10 µM | 11% of 2,800 active;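 active means ratio signal rise beyond 5 SD above unstimulated control wells' mean, seen in both duplicate runs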
Numbers stand for hits; n = inactive; x = no result given. Unless noted, how the calls were made is not given here.

SMILES	TRPC4 block	Kir21 block	TRPC4 act	TRPC6 inhibitor	TRPC4 potent	TRPC6 act	HEK293 MPD ctr-2	HEK293 MPD ctr 2-2	TRPC4 ctr mod	TRPC4 ctr inh 2	TRPC6 block conf	TRPC6 act conf	others
C[C@H]1CC[C@@H]2N(C1)C[C@H]1[C@@H]3C[C@H]4[C@@H](CC(=O)[C@H]5C[C@@H](O)CC[C@@]54C)[C@@H]3CC[C@H]1[C@]2(C)O	n	n	n	n	n	n	x	x	x	x	x	x
COc1cc2c(cc1OC)-c1c3c(cc4c1[C@@H](C2)N(C)CC4)OCO3	n	n	n	-8	n	n	-194%	76%	-35%	52%	56%	n
O=C(Nc1cccc(Br)c1)c1c(O)c2c(n(Cc3ccccc3)c1=O)CCCC2	n	n	n	n	n	n	x	x	x	x	x	x
Fc1ccc(C[n+]2c(-c3ccccc3)cc(-c3ccccc3)cc2-c2ccccc2)cc1	n	-9.3	n	-6.9	n	n	x	x	x	x	56%	n	TRPC4 sel inh 2=75%;TRPC4 spec=4.2%;HEK293 MPD ctr 2-1=232%;HEK293 MPD ctr-1=3.5%
COc1cc2c(cc1OC)-c1c(OC)c(OC)cc3c1C(C2)N(C)CC3 (centres undefined)	n	n	n	-5.4	n	n	-234%	n	-44%	51%	53%	n
COc1ccc(CC2c3cc(OC)c(OC)cc3CCN2C)cc1O (centres undefined)	n	n	n	n	n	n	x	x	x	x	x	x
CCOC(=O)/C(CCCN(CC)CC)=N\O	n	n	n	n	n	n	x	x	x	x	x	x
O=[N+]([O-])c1ccccc1-c1cc(-c2ccccc2)cc(-c2ccccc2)[n+]1Cc1ccccc1Cl	n	-9.1	n	-5.7	n	n	n	n	-8.5%	n	n	n
CCCNC(=O)c1c(N)n(CC2CCCO2)c2nc3ccccc3nc12 (centres undefined)	n	n	n	n	n	n	x	x	x	x	x	x
COc1ccc2ccccc2c1CNCCc1ccccc1	n	-8.9	n	-7.8	n	n	x	x	x	x	66%	x	hERG ctr=n;KCNK9 inh=n;Kir2-1 patch inh=29%;TRPC4 sel inh 2=n;TRPC4 spec=16%;HEK293 MPD ctr 2-1=n;HEK293 MPD ctr-1=5.0%
CCOC(=O)C(NC(=O)C(Cc1ccc(N(CCCl)CCCl)cc1)NC(C)=O)C(C)C (centres undefined)	n	n	n	n	n	n	x	x	x	x	x	x
CC(C)OCCCNC(=O)c1c(N)n(CC2CCCO2)c2nc3ccccc3nc12 (centres undefined)	n	n	n	-5	n	n	124%	n	23%	n	n	x
O=C1CC(=O)N(c2cccc(C(F)(F)F)c2)C(=O)N1	n	n	n	n	n	n	x	x	x	x	x	x
O=c1cccc2n1CC1CC2CN(Cc2c(F)cccc2Cl)C1 (centres undefined)	n	n	n	n	n	n	x	x	x	x	x	x
O=[N+]([O-])c1ccc(-[n+]2c(-c3ccccc3)cc(-c3ccccc3)cc2-c2ccccc2)cc1	n	n	n	n	n	n	x	x	x	x	x	x
Cc1ccc(-c2nc3ccccc3c(=O)n2-c2cc(C)ccn2)cc1	n	n	n	n	n	n	x	x	x	x	x	x
CCCCc1ccc2[nH]cc(CCN)c2c1	n	n	n	-5.2	n	n	n	n	n	47%	50%	n
O=[N+]([O-])c1ccc2nc(N3CCNCC3)ccc2c1	n	n	n	-5	n	n	-218%	n	-38%	42%	n	n
C=CCn1c(O)c(/C=C/C=Nc2ccccc2)c(=O)[nH]c1=O	n	n	n	n	n	n	x	x	x	x	x	x
